Experimental data from PubChem BioAssay AID588731 (Vanderbilt Specialized Chemistry Center, 2011).
The source made the active and inactive calls.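 How the source made its calls: active means compounds shifting agonist potency at least twofold either way, or pushing peak agonist response below 75% or above 125%; inactive means the rest.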

Target: Metabotropic glutamate receptor 7 (Rattus norvegicus) (UniProt P35400)
Experiment: rat mGlu7 allosteric modulation, L-AP4 curve shift, profiling panel, selectivity assay for mGlu5 PAM project, thallium flux, HEK/GIRK cells (AID 588731)
Details: L-AP4 CRC shift, at 10 µM; for Emax: measured here: L-AP4 max response with compound
Outline: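 Material: HEK cells with GIRK channels expressing rat mGlu7 receptor. Probe or stimulus: L-AP4 concentration-response curve. Compound dosing: single test compound concentration of 10 µM final. Incubation: dye loading 45 min at 37 °C, L-AP4 addition at 142 s. Signal: GIRK thallium flux fluorescence. Evaluation: agonist EC50 fold shift and %Emax.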

Sequence of Metabotropic glutamate receptor 7 (Rattus norvegicus) (P35400 whole entry, looked up): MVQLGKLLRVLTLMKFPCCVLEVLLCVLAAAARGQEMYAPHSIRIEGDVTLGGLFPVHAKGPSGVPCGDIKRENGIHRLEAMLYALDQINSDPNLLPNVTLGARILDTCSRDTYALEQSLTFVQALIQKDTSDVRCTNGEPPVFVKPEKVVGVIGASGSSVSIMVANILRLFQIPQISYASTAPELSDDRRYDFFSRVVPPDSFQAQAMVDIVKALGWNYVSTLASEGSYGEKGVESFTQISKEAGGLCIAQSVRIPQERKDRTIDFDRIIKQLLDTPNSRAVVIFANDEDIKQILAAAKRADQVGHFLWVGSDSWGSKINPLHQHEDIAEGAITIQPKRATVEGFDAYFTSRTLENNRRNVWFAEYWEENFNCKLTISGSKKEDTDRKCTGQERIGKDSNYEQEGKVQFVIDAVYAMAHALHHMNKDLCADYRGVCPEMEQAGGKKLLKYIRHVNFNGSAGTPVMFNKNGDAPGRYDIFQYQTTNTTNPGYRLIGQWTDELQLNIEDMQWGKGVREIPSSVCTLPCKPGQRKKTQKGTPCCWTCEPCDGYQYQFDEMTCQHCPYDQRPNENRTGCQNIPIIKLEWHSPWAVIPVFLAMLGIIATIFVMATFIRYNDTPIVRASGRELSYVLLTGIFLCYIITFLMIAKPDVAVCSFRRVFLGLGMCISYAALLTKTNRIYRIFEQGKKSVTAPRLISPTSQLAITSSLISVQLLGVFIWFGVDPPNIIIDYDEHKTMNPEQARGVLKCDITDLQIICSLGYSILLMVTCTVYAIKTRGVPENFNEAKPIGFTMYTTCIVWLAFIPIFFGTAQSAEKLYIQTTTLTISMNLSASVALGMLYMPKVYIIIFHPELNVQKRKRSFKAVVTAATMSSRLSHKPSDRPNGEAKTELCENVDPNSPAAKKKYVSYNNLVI

SMILES | fold shift | Emax [%]
C[C@@H](NC(=O)c1ccc(C#Cc2cccc(F)c2)cn1)C(C)(C)O | 1.04 (inactive) | 92
CC1(NC(=O)c2ccc(C#Cc3cccc(F)c3)cn2)COC1 | 0.77 (inactive) | 92.3
